Data from ChEMBL document CHEMBL2380285, “Quinolin-4(1H)-imines are potent antiplasmodial drugs targeting the liver stage of malaria” (J Med Chem, 2013).
The source made the active and inactive calls. No cut-off for these calls is given here.

Assays:
Plasmodium berghei [1] = test: Antiplasmodial activity against liver stage Plasmodium berghei infected in human HuH7 cells co-expressing GFP-Luccon treated for 1 hr prior to infection followed by 24 hrs after compound washout measured after 48 hrs post-infection by Alamar Blue assay; type: functional, organism-based; conditions: Huh-7
Summary of the method: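 Huh-7 hepatoma cells infected with P. berghei were exposed to a rising series of inhibitor concentrations, with 10 μM the highest tested. IC50 was read from sigmoidal concentration–response curves.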

[2] = Binding affinity to hematin (unknown origin) by UV-visible titration analysis
[3] = Half life in rat liver microsomes at 1 uM after 24 hrs by LC-MS/MS analysis
[4] = Selectivity index, ratio of CC50 for human HepG2 cells to IC50 for liver stage Plasmodium berghei; type: functional
Plasmodium falciparum [5] = test: Antiplasmodial activity against ring stage Plasmodium falciparum W2 infected in human RBC after 48 hrs by FACS analysis; type: functional, organism-based; conditions: W2, 48 h
[6] = Cytotoxicity against human HepG2 cells after 48 hrs by Alamar Blue assay; type: cell-based
[7] = Inhibition of heme crystallization to hemozoin; type: functional
Plasmodium berghei [8] = test: Ratio of primaquine IC50 to compound IC50 for liver stage Plasmodium berghei infected in human HuH7 cells; type: functional, Huh-7
[9] = Inhibition of Cytochrome b-c1 complex in Plasmodium falciparum 3D7A mitochondria assessed as antimycin-sensitive decylubiquinol-cytochrome c oxidoreductase level
[10] = target: T1, Dihydroorotate dehydrogenase (fumarate) (Saccharomyces cerevisiae S288c) (UniProt P28272); test: Inhibition of Saccharomyces cerevisiae DHODH expressed in Plasmodium falciparum Dd2 by [3H]-hypoxanthine incorporation assay in presence of proguanil
T1 sequence (whole entry): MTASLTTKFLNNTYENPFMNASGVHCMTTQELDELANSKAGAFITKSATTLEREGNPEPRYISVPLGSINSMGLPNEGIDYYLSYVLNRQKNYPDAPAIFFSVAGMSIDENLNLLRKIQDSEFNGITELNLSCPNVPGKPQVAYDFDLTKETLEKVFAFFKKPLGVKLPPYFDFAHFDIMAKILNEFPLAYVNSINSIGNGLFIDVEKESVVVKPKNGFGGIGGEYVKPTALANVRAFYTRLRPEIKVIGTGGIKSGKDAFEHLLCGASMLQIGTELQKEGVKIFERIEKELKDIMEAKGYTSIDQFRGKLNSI

[11] = target: T1, Dihydroorotate dehydrogenase (fumarate) (Saccharomyces cerevisiae S288c); test: Inhibition of Saccharomyces cerevisiae DHODH expressed in Plasmodium falciparum Dd2 by [3H]-hypoxanthine incorporation assay
Plasmodium falciparum [12] = test: Inhibition of Plasmodium falciparum thioredoxin reductase using DTNB as substrate up to 50 uM after 1 hr by colorimetric assay
Plasmodium falciparum [13] = test: Inhibition of Plasmodium falciparum Enoyl-ACP reductase using Crotonoyl-CoA as substrate up to 50 uM after 20 mins by fluorescence assay

Structure (SMILES)	logKA [2]	IC50 (Plasmodium falciparum [5]) [nM]	IC50 [7] [nM]	IC50 (Plasmodium berghei [1]) [nM]	Ratio CC50/IC50 [4]	CC50 at 48 h [6] [nM]	further results
CCn1cc/c(=N\c2ccc(Oc3cccc(OC(F)(F)F)c3)cc2)c2ccc(C(F)(F)F)cc21	3.9	1560		537	24	12900	half-life at 24 h, 1 µM ([3]; microsomes): 8.5 h
CCn1cc/c(=N\c2cccc(CCc3ccc(OC(F)(F)F)cc3)c2)c2ccc(Cl)cc21	5.2	3110		227	17.4	3940	
CCOC(=O)c1cn(CC)c2ccc(F)cc2/c1=N/c1ccc(-c2ccccc2)cc1		5320		> 10000			
CCn1cc/c(=N\c2cccc(CCc3ccc(OC(F)(F)F)cc3)c2)c2ccc(C(F)(F)F)cc21	4.9	1670		235	25.9	6090	
O=C(CC1NCCCC1O)Cn1cnc2cc(Br)c(Cl)cc2c1=O (stereo unspecified) [HALOFUGINONE]				17			
CCOC(=O)c1cn(C)c2ccc(F)cc2/c1=N/c1ccc(-c2ccccc2)cc1		5880		> 10000			
Cc1nc(C)c(Cl)c(O)c1Cl [CLOPIDOL]	4.7			1460			
CCN(CC)CCCC(C)Nc1ccnc2cc(Cl)ccc12 (stereo unspecified) [CHLOROQUINE]			6600				
CCn1cc/c(=N\c2cccc(CCc3ccc(Cl)cc3)c2)c(Cl)c1				407			
CCn1cc/c(=N\c2ccc(Cc3ccccc3)cc2)c2ccc(Cl)cc21	5	1690		589	4.91	2890	
O=C1C(O)=C([C@H]2CC[C@H](c3ccc(Cl)cc3)CC2)C(=O)c2ccccc21 [ATOVAQUONE]				0.376			IC50 [9]: 0.3 nM

Continued, in another order:

logKA [2]	IC50 (Plasmodium falciparum [5]) [nM]	IC50 [7] [nM]	Structure (SMILES)	IC50 (Plasmodium berghei [1]) [nM]	Ratio CC50/IC50 [4]	CC50 at 48 h [6] [nM]	further results
5.1	1090	16200	CCn1cc/c(=N\c2ccc(Oc3ccc(Cl)cc3)cc2)c2ccc(Cl)cc21	87	30.9	2690	half-life at 24 h, 1 µM ([3]; microsomes): 3.9 h; Ratio IC50 (Plasmodium berghei [8]): 94
	1260		CCn1cc/c(=N\c2ccc(Oc3ccc(C(F)(F)F)cc3)cc2)c2ccc(Cl)cc21	234		3200	
5.4	890		CCn1cc/c(=N\c2ccc(Oc3ccccc3)cc2)c2ccc(Cl)cc21	214	24.9	5330	
5.6	540	18900	CCn1cc/c(=N\c2ccc(-c3ccccc3)cc2)c2ccc(Cl)cc21	200	23.6	4610	half-life at 24 h, 1 µM ([3]; liver microsomes): 4 h
4.9	960	13500	CCn1cc/c(=N\c2ccc(Oc3ccc(OC(F)(F)F)cc3)cc2)c2ccc(Cl)cc21	145	24.3	3530	
5.1	1180	15400	CCn1cc/c(=N\c2ccc(Oc3cccc(OC(F)(F)F)c3)cc2)c2ccc(Cl)cc21	81	63.7	5160	IC50 [9]: 1200 nM; inhibition [10]: inactive; inhibition [11]: inactive; inhibition (Plasmodium falciparum [12]): inactive; inhibition (Plasmodium falciparum [13]): inactive; Ratio IC50 (Plasmodium berghei [8]): 94
5.7	590	17000	CCn1cc/c(=N\c2ccc(-c3ccccc3)cc2)c2ccc(C(F)(F)F)cc21	575	12.2	7040	IC50 [9]: 28000 nM; inhibition [10]: inactive; inhibition [11]: inactive; inhibition (Plasmodium falciparum [12]): inactive; half-life at 24 h, 1 µM ([3]; liver microsomes): 4.2 h; inhibition (Plasmodium falciparum [13]): inactive
4.9	1080		Cn1cc/c(=N\c2ccc(Oc3ccc(C(F)(F)F)cc3)cc2)c2ccc(Cl)cc21	229	13.4	3080	half-life at 24 h, 1 µM ([3]; liver microsomes): 4.1 h
